Data published in ChEMBL document CHEMBL1156534, “Hemopressin is an inverse agonist of CB1 cannabinoid receptors” (Proc Natl Acad Sci U S A, 2007).

Key:
[1] = target: T1, Alpha-2A adrenergic receptor (Homo sapiens) (UniProt P08913); experiment: Antagonist activity at alpha2A adrenergic receptor expressed in HEK293 cells assessed as blockade of secreted alkaline phosphatase activity at 1 uM after 6 hrs relative to control; format: functional, cell-based
T1 sequence (whole entry): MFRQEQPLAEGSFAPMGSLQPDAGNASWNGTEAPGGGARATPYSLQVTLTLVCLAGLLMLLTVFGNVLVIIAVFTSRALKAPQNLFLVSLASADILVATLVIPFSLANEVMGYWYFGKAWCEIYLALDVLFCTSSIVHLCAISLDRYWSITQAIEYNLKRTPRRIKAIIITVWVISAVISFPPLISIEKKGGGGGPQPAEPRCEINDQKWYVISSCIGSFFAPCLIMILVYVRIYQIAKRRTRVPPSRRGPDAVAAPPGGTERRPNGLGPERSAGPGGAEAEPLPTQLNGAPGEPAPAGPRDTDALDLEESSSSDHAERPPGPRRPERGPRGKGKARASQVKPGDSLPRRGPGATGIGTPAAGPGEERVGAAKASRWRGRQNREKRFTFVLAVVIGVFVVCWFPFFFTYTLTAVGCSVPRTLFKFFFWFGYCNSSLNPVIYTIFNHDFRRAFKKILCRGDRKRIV
In short: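 HEK-293 cells transiently co-transfected with pCRE-SeAP and a Flag-tagged receptor, 30,000 cells/well on poly-L-lysine. They were serum-starved 16–18 h, then exposed 6 h in serum-free medium to 10 μM forskolin (omitted for β2) plus the receptor agonist (100 nM), with or without peptide (1 μM). Heat-treated supernatant SeAP was read by CSPD chemiluminescence. Mean ± SEM, n = 6.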

[2] = target: Beta-2 adrenergic receptor (Homo sapiens) (UniProt P07550); experiment: Antagonist activity at beta2 adrenergic receptor expressed in SKNSH cells at 100 nM by ELISA relative to control; format: functional, cell-based; design: scale not given: the % may be the effect or the level left
Sequence of Beta-2 adrenergic receptor (Homo sapiens) (P07550 whole entry, looked up): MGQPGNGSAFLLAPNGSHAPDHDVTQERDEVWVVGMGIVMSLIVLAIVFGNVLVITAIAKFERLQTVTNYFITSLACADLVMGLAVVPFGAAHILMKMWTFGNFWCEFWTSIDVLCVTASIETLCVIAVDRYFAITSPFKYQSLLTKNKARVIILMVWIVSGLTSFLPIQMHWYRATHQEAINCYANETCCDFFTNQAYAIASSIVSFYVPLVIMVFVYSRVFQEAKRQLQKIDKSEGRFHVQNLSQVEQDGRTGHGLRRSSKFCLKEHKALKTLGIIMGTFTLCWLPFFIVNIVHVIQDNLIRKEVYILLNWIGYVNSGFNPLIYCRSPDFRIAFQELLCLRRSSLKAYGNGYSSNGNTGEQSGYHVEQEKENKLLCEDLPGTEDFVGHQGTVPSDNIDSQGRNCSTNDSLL

- Activity [1]: 0.92
- Activity [2]: 104%
Compound: CC(C)C[C@H](NC(=O)[C@H](Cc1ccccc1)NC(=O)[C@H](CCCCN)NC(=O)[C@H](Cc1ccccc1)NC(=O)[C@H](CC(N)=O)NC(=O)[C@@H](NC(=O)[C@@H]1CCCN1)C(C)C)C(=O)N[C@@H](CO)C(=O)N[C@@H](Cc1cnc[nH]1)C(=O)O [HEMOPRESSIN]
